The values below come from ChEMBL document CHEMBL1145840, “Identification of (3R)-7-hydroxy-N-((1S)-1-[[(3R,4R)-4-(3-hydroxyphenyl)- 3,4-dimethyl-1-piperidinyl]methyl]-2-methylpropyl)-1,2,3,4-tetrahydro- 3-isoquinolinecarboxamide as a novel potent and selective opioid kappa receptor antagonist” (J Med Chem, 2003).

Each structure is given as a SMILES string. “And” between values parts separate entries of the source, which are not always exact repeats. Identical values can stand only once.

In test [1] the target is Mu-type opioid receptor (Cavia porcellus) (UniProt P97266). Description: Antagonistic activity against DAMGO and guinea pig caudate Opioid receptor mu 1 in [35S]GTP-gamma-S, assay. It is filed as functional. The essentials: (§1)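 Agonist-stimulated binding was run with varying drug concentrations, 3 h at 25 °C, then filtration and scintillation counting. Nonspecific binding was taken with 10 µM GTPγS. Three experiments were pooled and fit by nonlinear least squares to give Ke.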
(In general: Binding of GTPγS marks nucleotide exchange on a G protein.)

Test [2] has as its target Kappa-type opioid receptor (Cavia porcellus) (UniProt P41144). Kind of test: Inhibition of U69,593 antagonistic activity in [35S]GTP-gamma-S, assay against guinea pig Opioid receptor kappa 1. The format is functional. In a few lines: as §1
For test [3], the target named is T1, Delta-type opioid receptor (Homo sapiens, UniProt P41143). Kind of test: Binding affinity towards human cloned Opioid receptor delta 1 using [3H]Cl-DPDPE.
Test [4] deals with T1, Delta-type opioid receptor. Description: (§2) Antagonistic activity against human cloned Opioid receptor delta 1 using DPDPE in [35S]GTP-gamma-S, assay. The format is functional.
Test [5] has as its target T2, Kappa-type opioid receptor (Homo sapiens, UniProt P41145). Kind of test: Antagonistic activity against human cloned Opioid receptor kappa 1 using U69,593 in [35S]GTP-gamma-S, assay. It is filed as functional.
Test [6] concerns the target T3, Mu-type opioid receptor (Homo sapiens, UniProt P35372). Kind of test: Binding affinity towards human cloned Opioid receptor mu 1 using [3H]DAMGO.
Test [7] has as its target T3, Mu-type opioid receptor.
In test [8] the target is T2, Kappa-type opioid receptor. Description: Binding affinity towards human cloned Opioid receptor kappa 1 using [3H]U-69593.
Test [9] concerns the target Delta-type opioid receptor (Rattus norvegicus, UniProt P33533). Description: Inhibition of [3H]-DADLE binding to Opioid receptor delta 1 of rat brain tissue. The essentials: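 Rat brain membranes prepared daily, labelled with 2 nM [3H]DADLE. Incubation 2 h at 25 °C in 50 mM Tris-HCl pH 7.4 with 100 mM choline chloride, 3 mM MnCl2, 100 nM DAMGO to block mu sites, and protease inhibitors. Nonspecific binding was taken with 20 µM levallorphan. Radioligand was displaced by 8-10 drug concentrations. Ki came from IC50 via Cheng–Prusoff, from two pooled experiments.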

For test [10], the target named is Kappa-type opioid receptor (Cavia porcellus, UniProt P41144). Description: Inhibition of [3H]U-69593 binding to Opioid receptor kappa 1 of guinea pig brain. The essentials: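 Guinea pig brain membranes prepared daily, labelled with 2 nM [3H]U69,593. Incubation 2 h at 25 °C in 50 mM Tris-HCl pH 7.4 with 1 µg/mL captopril and protease inhibitors. Nonspecific binding was taken with 1 µM U69,593. Radioligand was displaced by 8-10 drug concentrations. Ki came from IC50 via IC50/(1+[L]/Kd), from two pooled experiments.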

In test [11] the target is T3, Mu-type opioid receptor. Kind of test: Antagonistic activity against human cloned Opioid receptor mu 1 using DAMGO in [35S]GTP-gamma-S, assay. The format is functional.
The target of test [12] is Mu-type opioid receptor (Rattus norvegicus, UniProt P33535). Kind of test: Inhibition of [3H]DAMGO binding to Opioid receptor mu 1 of rat brain tissue. The essentials: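 Rat brain membranes prepared daily, labelled with [3H]DAMGO. Incubation 2 h at 25 °C in 50 mM Tris-HCl pH 7.4 with protease inhibitor cocktail. Nonspecific binding was taken with 20 µM levallorphan. Radioligand was displaced by 8-10 drug concentrations. IC50 was converted to Ki by IC50/(1+[L]/Kd), from two pooled experiments.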

The target of test [13] is Opioid receptors; delta & kappa (Homo sapiens) (UniProt P41145+P41143). Kind of test: Selectivity ratio of delta and kappa opioid receptor. It is filed as protein assay.
The target of test [14] is T2, Kappa-type opioid receptor. Kind of test: Antagonistic activity against human cloned kOpioid receptor kappa 1 using U69,593 in [35S]GTP-gamma-S, assay. It is filed as functional. The conditions noted are these: read-out: pA2 (converted). The essentials:
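Membranes from CHO cells transfected with cloned human κ opioid receptor. Antagonism is measured as inhibition of U69,593-stimulated [35S]GTPγS binding and expressed as a Ke value.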

Test [15] concerns the target T3, Mu-type opioid receptor. Description: Antagonistic activity against human cloned Opioid receptor mu 1 using DPDPE in [35S]GTP-gamma-S, assay. The format is functional. Particulars: read-out: pA2 (converted).
Test [16] addresses Opioid receptors; mu & kappa (Homo sapiens) (UniProt P41145+P35372). Kind of test: Selectivity ratio of mu and kappa opioid receptor. It is filed as protein assay.
Test [17] deals with T1, Delta-type opioid receptor. Described as §2. Particulars: read-out: pA2 (converted). It is filed as functional.

Mu-type opioid receptor (Cavia porcellus), sequence (P97266 whole entry): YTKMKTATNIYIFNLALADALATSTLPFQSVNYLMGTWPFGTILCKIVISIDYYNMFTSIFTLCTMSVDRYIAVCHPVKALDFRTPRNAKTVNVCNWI
T3 sequence (P35372 whole entry): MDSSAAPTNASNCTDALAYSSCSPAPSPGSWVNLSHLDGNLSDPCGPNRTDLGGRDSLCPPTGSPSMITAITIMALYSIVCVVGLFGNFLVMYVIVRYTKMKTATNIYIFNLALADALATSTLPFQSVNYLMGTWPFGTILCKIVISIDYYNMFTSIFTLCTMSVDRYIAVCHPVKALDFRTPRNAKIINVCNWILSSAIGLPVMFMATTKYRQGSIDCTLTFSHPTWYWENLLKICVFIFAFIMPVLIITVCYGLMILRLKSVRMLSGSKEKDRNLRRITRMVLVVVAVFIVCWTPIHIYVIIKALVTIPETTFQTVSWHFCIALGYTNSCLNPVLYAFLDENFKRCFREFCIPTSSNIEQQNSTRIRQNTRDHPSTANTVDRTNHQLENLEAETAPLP
T1 sequence (P41143 whole entry): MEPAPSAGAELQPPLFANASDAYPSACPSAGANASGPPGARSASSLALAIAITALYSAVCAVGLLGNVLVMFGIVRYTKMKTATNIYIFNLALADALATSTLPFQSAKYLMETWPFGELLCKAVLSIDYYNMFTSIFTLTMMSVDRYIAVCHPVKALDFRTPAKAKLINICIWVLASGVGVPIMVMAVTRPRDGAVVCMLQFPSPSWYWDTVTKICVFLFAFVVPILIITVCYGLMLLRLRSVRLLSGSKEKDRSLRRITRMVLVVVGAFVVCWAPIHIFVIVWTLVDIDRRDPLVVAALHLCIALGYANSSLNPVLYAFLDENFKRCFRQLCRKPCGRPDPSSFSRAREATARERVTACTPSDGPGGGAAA
Opioid receptors; delta & kappa (Homo sapiens), sequence (P41143 whole entry, looked up): as the sequence (P41143 whole entry) above
Opioid receptors; delta & kappa (Homo sapiens), sequence (P41145 whole entry, looked up): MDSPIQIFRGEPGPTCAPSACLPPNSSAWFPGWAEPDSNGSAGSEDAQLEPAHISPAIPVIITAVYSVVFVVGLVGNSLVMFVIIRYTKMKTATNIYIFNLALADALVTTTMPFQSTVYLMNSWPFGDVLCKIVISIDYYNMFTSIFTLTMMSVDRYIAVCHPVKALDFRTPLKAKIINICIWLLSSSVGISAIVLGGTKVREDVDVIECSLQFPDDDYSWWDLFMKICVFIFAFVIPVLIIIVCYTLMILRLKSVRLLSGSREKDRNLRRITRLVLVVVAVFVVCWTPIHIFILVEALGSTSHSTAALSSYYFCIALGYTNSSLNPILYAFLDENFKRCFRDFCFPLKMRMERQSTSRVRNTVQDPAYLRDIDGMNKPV
Mu-type opioid receptor (Rattus norvegicus, UniProt P33535), sequence (P33535 whole entry): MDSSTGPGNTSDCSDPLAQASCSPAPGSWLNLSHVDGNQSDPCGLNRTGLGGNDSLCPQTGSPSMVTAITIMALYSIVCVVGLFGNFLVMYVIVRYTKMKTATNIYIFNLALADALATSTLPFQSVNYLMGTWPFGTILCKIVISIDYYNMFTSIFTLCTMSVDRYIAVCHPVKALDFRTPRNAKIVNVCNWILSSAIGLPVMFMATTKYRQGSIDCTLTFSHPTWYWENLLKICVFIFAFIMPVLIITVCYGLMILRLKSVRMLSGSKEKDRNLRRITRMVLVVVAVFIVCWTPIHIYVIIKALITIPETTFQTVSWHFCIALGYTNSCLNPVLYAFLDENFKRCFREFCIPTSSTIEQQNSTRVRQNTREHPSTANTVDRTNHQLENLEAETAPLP
T2 sequence (P41145 whole entry): as the sequence (P41145 whole entry, looked up) above
Kappa-type opioid receptor (Cavia porcellus, UniProt P41144), sequence (P41144 whole entry): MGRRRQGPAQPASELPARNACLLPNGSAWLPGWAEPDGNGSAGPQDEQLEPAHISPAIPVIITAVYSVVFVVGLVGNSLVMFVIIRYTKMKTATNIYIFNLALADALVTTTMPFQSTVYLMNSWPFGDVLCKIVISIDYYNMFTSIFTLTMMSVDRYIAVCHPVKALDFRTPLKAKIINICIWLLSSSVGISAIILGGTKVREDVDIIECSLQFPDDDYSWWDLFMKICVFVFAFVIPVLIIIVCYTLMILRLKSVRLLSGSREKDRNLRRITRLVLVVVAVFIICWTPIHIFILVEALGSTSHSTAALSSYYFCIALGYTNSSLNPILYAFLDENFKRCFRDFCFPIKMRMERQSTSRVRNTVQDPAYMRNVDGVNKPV
Kappa-type opioid receptor (Cavia porcellus), sequence (P41144 whole entry): as above
Delta-type opioid receptor (Rattus norvegicus, UniProt P33533), sequence (P33533 whole entry): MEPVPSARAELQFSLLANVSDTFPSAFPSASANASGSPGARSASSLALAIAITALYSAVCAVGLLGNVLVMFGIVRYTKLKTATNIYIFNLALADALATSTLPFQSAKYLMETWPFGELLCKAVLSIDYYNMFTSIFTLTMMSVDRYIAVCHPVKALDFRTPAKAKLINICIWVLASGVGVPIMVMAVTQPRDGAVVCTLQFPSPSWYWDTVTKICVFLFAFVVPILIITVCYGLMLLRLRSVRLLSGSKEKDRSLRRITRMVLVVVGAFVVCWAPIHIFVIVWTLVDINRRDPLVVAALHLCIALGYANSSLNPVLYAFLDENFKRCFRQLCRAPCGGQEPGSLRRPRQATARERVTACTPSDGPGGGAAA
Opioid receptors; mu & kappa (Homo sapiens), sequence (P35372 whole entry, looked up): as the sequence (P35372 whole entry) above
Opioid receptors; mu & kappa (Homo sapiens), sequence (P41145 whole entry, looked up): as the sequence (P41145 whole entry, looked up) above

`CC(C)[C@@H](CN1CC[C@@](C)(c2cccc(O)c2)[C@@H](C)C1)NC(=O)[C@@H](N)Cc1ccc(O)cc1` (stereo in doubt; form 1) [listing 1 of 2 here]: the Ke in test [1] is 12 nM; in [2], 44.6 nM.

On to `CC(C)[C@@H](CN1CC[C@@](C)(c2cccc(O)c2)[C@@H](C)C1)NC[C@H]1Cc2ccc(O)cc2CN1`, for which the Ki in [3] was 83.6 nM; on Mu-type opioid receptor [6], 3.8 nM; in test [8], 1.82 nM; in test [9] it was more than 4900 nM; in test [10] it was 0.63 nM. Moreover, the Ke in test [4] came to 427 nM; in test [1], 12.8 nM; in [2] it was 0.2 nM; in [5], 0.14 nM; on Mu-type opioid receptor [7], 14.3 nM.

Take `CC(C)[C@@H](CN1CC[C@@](C)(c2cccc(O)c2)[C@@H](C)C1)NC(=O)[C@H]1Cc2ccccc2CN1`: the Ki was 1090 nM in test [3]; 775 nM on Mu-type opioid receptor [12]; 33.1 nM at Mu-type opioid receptor [6]; 2.18 nM in [8]; more than 4900 nM in test [9]; 2.1 nM in test [10]. Besides, the Ke on Mu-type opioid receptor [11] is 8.38 nM; in test [5] it was 2.95 nM.

As for `CC(C)[C@@H](CN1CC[C@@](C)(c2cccc(O)c2)[C@@H](C)C1)NC(=O)[C@@H](N)Cc1ccc(O)cc1` (stereo in doubt; form 2) [listing 1 of 2 here], the Ki on Mu-type opioid receptor [12] was 633 nM; in test [9] it was more than 5050 nM; in [10], 16 nM.

As for `CC(C)[C@@H](CN1CC[C@@](C)(c2cccc(O)c2)[C@@H](C)C1)NC(=O)[C@@H](N)Cc1ccc(O)cc1` (stereo in doubt; form 1) [listing 2 of 2 here], the results for the Ki (on Mu-type opioid receptor [12]; in test [9]; in [10]) were 208 nM, more than 5050 nM and 20.4 nM, respectively.

On to `CC(C)[C@@H](CN1CC[C@@](C)(c2cccc(O)c2)[C@@H](C)C1)NC(=O)[C@@H](N)Cc1ccc(O)cc1` (stereo in doubt; form 2) [listing 2 of 2 here], for which the Ke came out at 16.5 nM in test [1] and 30 nM in [2].

`CC(C)[C@@H](CN1CC[C@@](C)(c2cccc(O)c2)[C@@H](C)C1)NC(=O)[C@H]1Cc2ccc(O)cc2CN1C(=O)CN(C)C`: the Ki in test [3] is 175 nM; on Mu-type opioid receptor [12] it was 164 nM; at Mu-type opioid receptor [6], 13.2 nM; in test [8], 16.2 nM; in [9] it was more than 3400 nM; in test [10] it was 15.5 nM. For the same compound, the Ke worked out at 299 nM in test [4]; 21.2 nM at Mu-type opioid receptor [11]; 29 nM in [1]; 0.16 nM in [2]; 1.1 nM in test [5].

As to `CC(=O)N1Cc2cc(O)ccc2C[C@@H]1C(=O)N[C@H](CN1CC[C@@](C)(c2cccc(O)c2)[C@@H](C)C1)C(C)C`, in [13], the Delta/kappa was > 34 and 15. For the same compound, the Ke in test [1] was 17.4 nM; in test [2] it was 19.6 nM. Besides, the Ki at Mu-type opioid receptor [12] is 764 nM; in [9], more than 4900 nM; in test [10], 146 nM.

Take `CC(C)[C@@H](CN1CC[C@@](C)(c2cccc(O)c2)[C@@H](C)C1)NC(=O)[C@H]1Cc2ccc(O)cc2CN1` [JDTIC]: the Ke was 79.3 nM in [4]; 3.41 nM at Mu-type opioid receptor [11]; 2.16 nM in test [1]; 0.02 nM in test [2]; 0.01 nM in test [5]. In addition, the Ki on Mu-type opioid receptor [12] stood at 3.73 nM; in test [9] it was 301 nM.

`CC(C)[C@@H](CN1CC[C@@](C)(c2cccc(O)c2)[C@@H](C)C1)NC(=O)[C@H]1Cc2ccc(O)cc2CN1C`: the Ki came out at 118 nM in test [3]; 37 nM at Mu-type opioid receptor [12]; 8.86 nM at Mu-type opioid receptor [6]; 1.01 nM in test [8]; 616 nM in test [9]; 0.053 nM in test [10]. The Ke was found to be 120 nM in test [4]; 8.92 nM on Mu-type opioid receptor [11]; 12.7 nM in [1]; 0.37 nM in test [2]; 0.1 nM in test [5].

Take `N=C(N)Nc1ccc2[nH]c3c(c2c1)C[C@@]1(O)[C@H]2Cc4ccc(O)c5c4[C@@]1(CCN2CC1CC1)[C@H]3O5` [GUANIDINONALTRINDOLE]: in test [13], the Delta/kappa was found to be 389. Besides, the Kb was 0.0398 nM in [14], 3.24 nM on Mu-type opioid receptor [15] and 15.5 nM in [17]. The results for the Ki (at Mu-type opioid receptor [12]; in test [9]; in test [10]) were 36.9 nM, 70 nM and 0.18 nM, respectively. Moreover, in test [16], the Mu/kappa ratio is 206.

With `CC(C)[C@@H](CN1CC[C@@](C)(c2cccc(O)c2)[C@@H](C)C1)NC(=O)[C@@H]1Cc2ccc(O)cc2CN1`, the Ke amounted to 11 nM in [1] and 4.2 nM in test [2]. Further, the Ki at Mu-type opioid receptor [12] is 596 nM; in test [9], more than 4900 nM; in test [10] it was 9.8 nM.

Regarding `CC(C)[C@@H](CN1CC[C@](C)(c2cccc(O)c2)[C@H](C)C1)NC(=O)[C@H]1Cc2ccc(O)cc2CN1`, the figures for the Ke in [1] and in test [2] were 178 nM and 16.7 nM, respectively. Also, the figures for the Ki (at Mu-type opioid receptor [12]; in test [9]; in test [10]) were 138 nM, 144 nM and 17.5 nM, respectively.

Compound `Oc1ccc2c3c1O[C@H]1c4[nH]c5c(c4C[C@@]4(O)[C@@H](C2)N(CC2CC2)CC[C@]314)C[C@@]1(O)[C@H]2Cc3ccc(O)c4c3[C@@]1(CCN2CC1CC1)[C@H]5O4` had a Ke in test [4] of 4.4 nM.

The Ki is a dissociation constant, usually derived from enzyme kinetics or from competition with a known ligand. Lower therefore signals a stronger hold on the target.
